The record followed here is ChEMBL document CHEMBL3046408, “Disease control effect of strevertenes produced by Streptomyces psammoticus against tomato fusarium wilt” (J Agric Food Chem, 2011).

For one series, the system named is Solanum lycopersicum. The series is described as follows: Phytotoxicity in Solanum lycopersicum (tomato) plants upto 500 ug/mL. Format: organism-based. The settings on record: in vivo.
The next series concerns Ilyonectria destructans. Description: Antifungal activity against Ilyonectria radicicola assessed as complete growth inhibition after 1 to 3 days by CLSI M38-A method. Format: functional. The gist of the method: (§1)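 Broth microdilution in 96-well plates following CLSI M38-A. Conidial suspensions were dispensed to a final (0.5-5) × 10^4 spores/mL, with compound at final 0.125 to 64 μg/mL. Plates were incubated at 28 °C for 1-3 days. MIC was read visually as the lowest concentration giving complete growth inhibition.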

A further series deals with Aspergillus oryzae. Description: Antifungal activity against Aspergillus oryzae assessed as complete growth inhibition after 1 to 3 days by CLSI M38-A method. Format: functional. The gist of the method:
as §1

The subject of a further series is Alternaria brassicicola. The series is described as follows: Antifungal activity against Alternaria brassicola assessed as complete growth inhibition after 1 to 3 days by CLSI M38-A method. It counts as functional. The gist of the method:
as §1

A further series relates to Diaporthe citri. The series is described as follows: Antifungal activity against Diaporthe citri assessed as complete growth inhibition after 1 to 3 days by CLSI M38-A method. Format: functional. The gist of the method: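 Broth microdilution following CLSI M38-A. Mycelial-fragment suspension of the fungus at a final (0.5-5) × 10^4 fragments/mL. Antibiotic added to final concentrations of 0.125 to 64 μg/mL. Incubated at 28 °C for 1-3 days. Wells read visually; MIC is the lowest concentration giving complete growth inhibition.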

A further series deals with Colletotrichum coccodes. Description: Antifungal activity against Colletotrichum cocodes assessed as complete growth inhibition after 1 to 3 days by CLSI M38-A method. Format: functional. Put shortly: as §1
For the next series, the system named is Sclerotinia sclerotiorum. The series is described as follows: Antifungal activity against Sclerotinia sclerotiorum assessed as complete growth inhibition after 1 to 3 days by CLSI M38-A method. It counts as functional. Put shortly: (§2)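 CLSI M38-A microdilution in 96-well plates, inoculated with mycelial-fragment suspensions at a final (0.5-5) × 10^4 fragments/mL. Compound was added at final concentrations from 0.125 to 64 μg/mL. After 1-3 days at 28 °C, MIC was scored by eye as the lowest concentration completely inhibiting growth.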

Another series relates to Rhizoctonia solani. Description: Antifungal activity against Rhizoctonia solani assessed as complete growth inhibition after 1 to 3 days by CLSI M38-A method. It counts as functional. The gist of the method: as §2
A further series relates to Alternaria mali. The series is described as follows: Antifungal activity against Alternaria mali assessed as complete growth inhibition after 1 to 3 days by CLSI M38-A method. Format: functional. Put shortly: as §1
The test system of series [1] is Fusarium oxysporum f. sp. lycopersici. Description: Antifungal activity against Fusarium oxysporum f.sp. lycopersici JCM 12575 in tomato plants assessed as inhibition of Fusarium wilt disease severity at 1 ug/mL measured after 10 days of inoculation under green house condition. It counts as functional, organism-based. The gist of the method:
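Greenhouse assay. F. oxysporum f.sp. lycopersici JCM 12575 was grown in Czapek Dox broth at 28 °C for 14 days, and the inoculum was 2 × 10^6 conidia/mL. Wounded tomato seedling roots were dipped for 10 min, potted, and soil-drenched with 5 mL of compound (1, 10, 100, 500 μg/mL); controls received sterile water. Plants spent 24 h in a 28 °C dew chamber, then went to the greenhouse. Disease severity was scored 0-5 at 10 days post-inoculation.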

Series [2] shares this test system. Description: Antifungal activity against Fusarium oxysporum f.sp. lycopersici assessed as complete growth inhibition after 1 to 3 days by CLSI M38-A method. It counts as functional. Put shortly:
as §1

In series [3] the test system is Colletotrichum gloeosporioides. Description: Antifungal activity against Colletotrichum gloeosporioides assessed as complete growth inhibition after 1 to 3 days by CLSI M38-A method. Format: functional. The gist of the method:
as §1

The subject of another series is Cercospora canescens. Description: Antifungal activity against Cercospora canescens assessed as complete growth inhibition after 1 to 3 days by CLSI M38-A method. Format: functional. Put shortly:
as §1

In series [4] the test system is Fusarium oxysporum f. sp. cucumerinum. Description: Antifungal activity against Fusarium oxysporum f.sp. cucumerinum assessed as complete growth inhibition after 1 to 3 days by CLSI M38-A method. It counts as functional. Put shortly: as §1
Series [5] relates to Colletotrichum orbiculare. Description: Antifungal activity against Colletotrichum orbiculare assessed as complete growth inhibition after 1 to 3 days by CLSI M38-A method. It counts as functional. The gist of the method:
as §1

One may read the MIC as the smallest concentration in the dilution series that meets the test's criterion for growth inhibition.

In brackets after ≈: the same amount, converted by molar mass. Activity calls are given as the source filed them.

Turning to `C[C@H]1/C=C/C=C/C=C/C=C/C=C/[C@@H](O)[C@H](C(=O)O)[C@H](O)C[C@H](O)CCC[C@H](O)C[C@H](O)C[C@H](O)[C@@H](C)C(=O)O[C@@H]1C` [STREVERTENE A], the Activity result in the series with Solanum lycopersicum is reported as “Non-toxic”. Further, the minimum inhibitory concentration (MIC) in the series on Ilyonectria destructans was 16 µg/mL (≈ 27.6 µM); in the series on Aspergillus oryzae, 16 µg/mL (≈ 27.6 µM); in the series on Alternaria brassicicola, more than 64 µg/mL; in the series on Diaporthe citri, 32 µg/mL (≈ 55.1 µM); in the series with Colletotrichum coccodes, 8 µg/mL (≈ 13.8 µM); in the series with Sclerotinia sclerotiorum, 8 µg/mL (≈ 13.8 µM). In addition, the MIC was more than 64 µg/mL in the series with Rhizoctonia solani; 16 µg/mL (≈ 27.6 µM) in the series on Alternaria mali; 16 µg/mL (≈ 27.6 µM) in series [2]; 8 µg/mL (≈ 13.8 µM) in [3]; 16 µg/mL (≈ 27.6 µM) in the series on Cercospora canescens; 16 µg/mL (≈ 27.6 µM) in series [4]. Further, the MIC in [5] was determined as 8 µg/mL (≈ 13.8 µM). The inhibition result in series [1] is “Active”.
Take `CC[C@H]1C(=O)O[C@H](C)[C@@H](C)/C=C/C=C/C=C/C=C/C=C/[C@@H](O)[C@H](C(=O)O)[C@H](O)C[C@H](O)CCC[C@H](O)C[C@H](O)C[C@@H]1O` [STREVERTENE B]: the Activity entry with Solanum lycopersicum is “Non-toxic”. Moreover, the minimal inhibitory concentration (MIC) with Ilyonectria destructans was 16 µg/mL (≈ 26.9 µM); in the series with Aspergillus oryzae it was 10 µg/mL (≈ 16.8 µM); with Alternaria brassicicola it was more than 64 µg/mL; in the series with Diaporthe citri, 32 µg/mL (≈ 53.8 µM); in the series on Colletotrichum coccodes it was 8 µg/mL (≈ 13.5 µM); with Sclerotinia sclerotiorum it was 8 µg/mL (≈ 13.5 µM). Moreover, the MIC is more than 64 µg/mL in the series with Rhizoctonia solani; 16 µg/mL (≈ 26.9 µM) with Alternaria mali; 8 µg/mL (≈ 13.5 µM) in [2]; 8 µg/mL (≈ 13.5 µM) in series [3]; 32 µg/mL (≈ 53.8 µM) with Cercospora canescens; 8 µg/mL (≈ 13.5 µM) in series [4]. Further, the MIC in [5] worked out at 4 µg/mL (≈ 6.73 µM). Besides, in series [1], the inhibition entry is “Active”.
